# Several values for one entry are separate records, joined by “and”; a condition that tells them apart may be missing. Equal values may be shown once.
# Columns and labels:
# Assay type in all cases: cell-based
# GluA2Qflip AMPA receptor [1] = target: T1, GluA2Qflip AMPA receptor (Homo sapiens, UniProt P42262); test: Solution-flow amplitude measurement of whole-cell current; settings: Ki (closed-channel), solution-flow technique, GluA2Qflip in HEK-293 cells; 100 μM glutamate; amplitude A/AI, eq 6
# GluA2Qflip AMPA receptor [2] = target: T1, GluA2Qflip AMPA receptor; test: Laser-pulse photolysis amplitude measurement of whole-cell current
# Method in brief: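 HEK-293S cells in DMEM/10% FBS at 37 °C, 5% CO2, were transiently transfected with GluA2Qflip by calcium phosphate, with GFP and large T-antigen plasmids, and used at 48 h. Whole-cell recording at −60 mV, pH 7.4, 22 °C in HEPES/NaCl buffer. Caged glutamate was photolysed by a 355 nm pulse after 6 s inhibitor preincubation. The A/AI ratio versus inhibitor concentration was fitted by eq 6.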
# GluA2Qflip AMPA receptor [3] = target: T1, GluA2Qflip AMPA receptor; test: Laser-pulse photolysis rate measurement of channel opening; settings: for Mechanism of inhibition: inhibited both kop and kcl
# Method in brief: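 Transfected HEK-293S cells expressing GluA2Qflip were whole-cell clamped at −60 mV, pH 7.4, 22 °C. After 6 s preincubation with inhibitor, caged glutamate was photolysed by a 355 nm laser pulse of 200–800 μJ, with released glutamate calibrated against free glutamate in the same cell. The kcl term was taken from kobs at 100 μM glutamate over a range of inhibitor concentrations (eq 4), and kop at 350 μM (eq 5).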
# [4] = Ki (100 μM glu), amplitude measurement, laser-pulse photolysis, GluA2Qflip in HEK-293 cells, 100 μM glutamate, closed-channel state
# T1 sequence (P42262 25-883 isoform P42262-2 limits assumed): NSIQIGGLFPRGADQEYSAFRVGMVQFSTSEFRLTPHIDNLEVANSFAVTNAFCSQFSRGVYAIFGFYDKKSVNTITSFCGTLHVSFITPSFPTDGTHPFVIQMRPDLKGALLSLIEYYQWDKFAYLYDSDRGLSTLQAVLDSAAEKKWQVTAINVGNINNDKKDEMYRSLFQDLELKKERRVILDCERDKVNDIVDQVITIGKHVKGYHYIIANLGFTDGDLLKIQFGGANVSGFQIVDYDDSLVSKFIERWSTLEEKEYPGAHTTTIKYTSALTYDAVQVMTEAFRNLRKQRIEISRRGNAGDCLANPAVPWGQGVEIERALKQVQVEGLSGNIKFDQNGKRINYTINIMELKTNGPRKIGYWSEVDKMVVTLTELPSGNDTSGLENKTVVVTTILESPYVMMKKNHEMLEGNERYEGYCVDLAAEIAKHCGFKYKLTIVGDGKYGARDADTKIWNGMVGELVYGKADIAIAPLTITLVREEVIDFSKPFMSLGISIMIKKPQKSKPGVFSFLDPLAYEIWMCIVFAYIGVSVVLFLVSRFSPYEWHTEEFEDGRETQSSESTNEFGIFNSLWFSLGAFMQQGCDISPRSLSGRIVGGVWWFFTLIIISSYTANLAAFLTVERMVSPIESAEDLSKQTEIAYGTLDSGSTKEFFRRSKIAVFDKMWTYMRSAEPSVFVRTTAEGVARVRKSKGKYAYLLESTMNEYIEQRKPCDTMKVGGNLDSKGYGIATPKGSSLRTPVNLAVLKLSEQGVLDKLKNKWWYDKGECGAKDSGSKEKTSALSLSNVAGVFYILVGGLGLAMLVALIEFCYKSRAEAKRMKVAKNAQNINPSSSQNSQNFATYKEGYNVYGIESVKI
SMILES,Ki (GluA2Qflip AMPA receptor [1]),Ki (GluA2Qflip AMPA receptor [2]),Ki (GluA2Qflip AMPA receptor [2]; [4]),Ki (GluA2Qflip AMPA receptor [3]),Mechanism of inhibition (GluA2Qflip AMPA receptor [3])
"Nc1ccc(C2=NNC(=O)Cc3cc4c(cc32)OCO4)cc1 [BDZ-2, 1-(4-aminophenyl)-3,5-dihydro-7,8-methylenedioxy-4H-2,3-benzodiazepin-4-one]",25 ± 1 µM,23 to 25 µM,25 ± 1 µM,48 µM and 194 µM,noncompetitive
"CC1=NN=C(c2ccc(N)cc2)c2cc3c(cc2C1)OCO3 [GYKI 52466, 1-(4-aminophenyl)-4-methyl-7,8-methylenedioxy-5H-2,3-benzodiazepine]",14 ± 1 µM,14 to 16 µM,15 ± 1 µM,61 µM and 128 µM,noncompetitive

# — publication PMC3206322 (ACS chemical neuroscience, 2011)
